# ChEMBL document CHEMBL3227967, “Quantitative structure-activity relationships in 1-aryl-2-(alkylamino)ethanol antimalarials” (J Med Chem, 1979)
# Test: Lipophilicity, log P of the compound in 0.1 N HCl solution
# Type: physicochemical
# Conditions: 0.1 N HCl solution; read-out: logP
# How it was run: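 Partition coefficients of the hydrochloride salts were measured from 0.1 N HCl solution unless a footnote says otherwise. Some entries were not measured. They were calculated by adding the Δlog P of the corresponding phenanthrene analogues to the measured log P of a reference hydrochloride.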
row,logP,SMILES
1,3.29,CCCN(CCC)CC(O)c1cc(-c2ccccc2)nc(-c2ccccc2)c1 (stereo not given)
2,3.17,CCCCN(CCCC)CC(O)c1cnc2c(Cl)cc(Cl)cc2c1Cl (stereo not given)
3,3.84,OC(CNC12CC3CC(CC(C3)C1)C2)c1cc(-c2ccc(F)cc2)nc2cc(F)ccc12 (stereo not given)
4,4.01,CCCCCN(CCCCC)CC(O)c1cc2ccccc2c2ccccc12 (stereo not given)
5,5.25,CCN(CC)CC(O)c1cc(Cl)cc2c(C)ccnc12 (stereo not given)
6,2.31,CCCCN(CCCC)CC(O)c1cc(Cl)cc2c(C)ccnc12 (stereo not given)
7,2.59,CCNCC(O)c1cc(-c2ccccc2)nc(-c2ccccc2)c1 (stereo not given)
8,3.34,OC(CC1CCNCC1)c1cc2ccc(C(F)(F)F)cc2c2cc(C(F)(F)F)ccc12 (stereo not given)
9,4.03,CCCCCCCN(CCCCCCC)CC(O)c1cc2ccccc2c2cccnc12 (stereo not given)
10,3.47,Cc1cc(C(O)CN2CCCCCC2)cc2ccc(-c3ccccc3)nc12 (stereo not given)
11,2.63,CCCCN(CCCC)CC(O)c1cnc2c(C(F)(F)F)cccc2c1Cl (stereo not given)
12,5.4,OC(CN1C=CN(c2ccccc2)C=C1)c1cc(-c2ccc(Cl)cc2)nc2cc(Cl)ccc12 (stereo not given)
13,4.17,CCCCN(CCCC)CC(O)c1cc(-c2ccccc2)nc(-c2ccccc2)c1 (stereo not given)
14,0.68,CCN(CC)CC(O)c1ccc(Cl)c2c(C)ccnc12 (stereo not given)
15,2.56,OC(CC1CCCCN1)c1cc(C2CCCCC2)nc2ccccc12 (stereo not given)
16,6.67,CCCCNCC(O)c1cc(/C=C/c2ccc(C(F)(F)F)cc2)nc(/C=C/c2ccc(C(F)(F)F)cc2)c1 (stereo not given)
17,3.18,OC(c1cc(-c2ccccc2)nc(-c2ccccc2)c1)C1CCCCN1 (stereo not given)
18,0.55,CNCC(O)c1cc(-c2ccccc2)nc2ccccc12 (stereo not given)
19,2.69,Cc1ccc(Oc2cc(C(O)CC3CCCCN3)c3ccccc3n2)cc1 (stereo not given)
20,4.51,CCCCCCN(CCCCCC)CC(O)c1cc(-c2ccccc2)nc2ccccc12 (stereo not given)
21,3,CCCCN(CCCC)CC(O)c1cc2ccccc2c2ccccc12 (stereo not given)
22,4.4,CCCCN(CCCC)CC(O)c1cc(-c2ccc(Cl)cc2)c2cc(OC)c(Cl)cc2n1 (stereo not given)

row,logP,SMILES
1,2.46,CCCCN(CCCC)CC(O)c1cnc2c(Cl)cc(Cl)cc2c1 (stereo not given)
2,3.47,Cc1cc(C(O)CN2CCCCCC2)c2nc(-c3ccccc3)ccc2c1 (stereo not given)
3,3.51,OC(CN1CCCCC1)c1c2ccccc2nc2c1ccc1ccccc12 (stereo not given)
4,3.62,OC(CN1CCCCCC1)c1ccc2c(Cl)cc(-c3ccccc3)nc2c1 (stereo not given)
5,2.55,CCCCN(CCCC)CC(O)c1c(OC)c2ccccc2c2ccccc12 (stereo not given)
6,2.54,CCN(CC)CC(O)c1cc(-c2ccccc2)nc(-c2ccccc2)c1 (stereo not given)
7,2.19,NCC(O)c1cc2ccc(C(F)(F)F)cc2c2cc(C(F)(F)F)ccc12 (stereo not given)
8,1.43,CCCNCC(O)c1cc(-c2ccccc2)nc2ccccc12 (stereo not given)
9,6.11,OC(CN1C=CN(c2ccccc2)C=C1)c1cc(-c2ccc(Cl)cc2)nc2c(Cl)cc(Cl)cc12 (stereo not given)
10,3.62,OC(CN1CCCCCC1)c1cc(Cl)c2nc(-c3ccccc3)ccc2c1 (stereo not given)
11,0.93,OC(CC1CCCCN1)c1cc(C(F)(F)F)nc2ccccc12 (stereo not given)
12,3.97,CCCCCNCC(O)c1cc(-c2ccccc2)nc(-c2ccccc2)c1 (stereo not given)
13,1.69,CCCN(CCC)CC(O)c1cc(-c2ccccc2)nc2ccccc12 (stereo not given)
14,2.46,CCCCN(CCCC)CC(O)c1c(Cl)cc(Cl)c2ncccc12 (stereo not given)
15,3.71,CCCCN(CCCC)CC(O)c1cnc2c(-c3ccccc3)cccc2c1Cl (stereo not given)
16,4.29,CC(=O)N1CCCCC1CC(O)c1cc(C23CC4CC(CC(C4)C2)C3)nc2c(Cl)cc(Cl)cc12 (stereo not given)
17,3.32,CCN1C=CN(CC(O)c2cc(-c3ccc(F)cc3)nc3cc(F)ccc23)C=C1 (stereo not given)
18,3.47,CCCCNCC(O)c1cc(-c2ccccc2)nc(-c2ccccc2)c1 (stereo not given)
19,4.26,OC(CN1C=CN(c2ccccc2)C=C1)c1cc(-c2ccc(F)cc2)nc2cc(F)ccc12 (stereo not given)
20,0.98,CNCC(O)c1cc2ccccc2c2ccccc12 (stereo not given)
21,4.03,CCCCCCCN(CCCCCCC)CC(O)c1cc2ccccc2c2cnccc12 (stereo not given)

row,SMILES,logP
1,CCC1C[N+]2(c3ccnc4ccc(OC(C)CO)cc34)CCC1CC2 (stereo not given),2.31

# Same assay, conditions: buffer
row,logP,SMILES
1,9.77,CCCCCCCCCN(CCCCCCCCC)CCC(O)c1cc2ccc(C(F)(F)F)cc2c2cc(C(F)(F)F)ccc12 (stereo not given)
